This note sets out measurements from PMC9558494 (Angewandte Chemie (International Ed. in English), 2022).

The target of one data set is ERAP2 (Homo sapiens, UniProt Q6P179). Put plainly: ERAP2 activity assay using R-AMC substrate. It is filed as biochemical.
Data set [1] relates to SIINFEKL OVA-derived antigen presentation in HEK cells. Put plainly: Antigen presentation assay. It is filed as cell-based. The following applies: HEK cells where LSIINFEKL is endogenously produced, 24 h.
A short description of the next data set: LogD octanol/PBS pH 7.4. It counts as physicochemical.
Another data set is described as follows: Stability in plasma. It counts as in vitro ADME. The following applies: both, human.
A short description of a further data set: Microsomal stability. It counts as in vitro ADME, human. The conditions noted are these: for half-life at 1 µM: both, human, liver microsomes, pH 7.4; for HLM Cl: human liver microsomes. On the technique in general: Liver microsomes are vesicles of endoplasmic reticulum, rich in cytochrome P450 enzymes.
The nature of data set [2]: Pharmacokinetics in mouse. It counts as in vivo, mice. A digest of the protocol: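 Female mice received a single i.p. dose of 50 mg/kg. Derived parameters were elimination-phase half-life (T1/2 β, min), Cmax (μM), Tmax (min) and AUC extrapolated to infinity (AUC0‑∞, min μM).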
The mark [3] stands for this setting: female, CD-1, mouse, plasma, ip, 50 mg/kg.

Some results are limits rather than exact numbers.

Sequence of ERAP2 (Q6P179 whole entry): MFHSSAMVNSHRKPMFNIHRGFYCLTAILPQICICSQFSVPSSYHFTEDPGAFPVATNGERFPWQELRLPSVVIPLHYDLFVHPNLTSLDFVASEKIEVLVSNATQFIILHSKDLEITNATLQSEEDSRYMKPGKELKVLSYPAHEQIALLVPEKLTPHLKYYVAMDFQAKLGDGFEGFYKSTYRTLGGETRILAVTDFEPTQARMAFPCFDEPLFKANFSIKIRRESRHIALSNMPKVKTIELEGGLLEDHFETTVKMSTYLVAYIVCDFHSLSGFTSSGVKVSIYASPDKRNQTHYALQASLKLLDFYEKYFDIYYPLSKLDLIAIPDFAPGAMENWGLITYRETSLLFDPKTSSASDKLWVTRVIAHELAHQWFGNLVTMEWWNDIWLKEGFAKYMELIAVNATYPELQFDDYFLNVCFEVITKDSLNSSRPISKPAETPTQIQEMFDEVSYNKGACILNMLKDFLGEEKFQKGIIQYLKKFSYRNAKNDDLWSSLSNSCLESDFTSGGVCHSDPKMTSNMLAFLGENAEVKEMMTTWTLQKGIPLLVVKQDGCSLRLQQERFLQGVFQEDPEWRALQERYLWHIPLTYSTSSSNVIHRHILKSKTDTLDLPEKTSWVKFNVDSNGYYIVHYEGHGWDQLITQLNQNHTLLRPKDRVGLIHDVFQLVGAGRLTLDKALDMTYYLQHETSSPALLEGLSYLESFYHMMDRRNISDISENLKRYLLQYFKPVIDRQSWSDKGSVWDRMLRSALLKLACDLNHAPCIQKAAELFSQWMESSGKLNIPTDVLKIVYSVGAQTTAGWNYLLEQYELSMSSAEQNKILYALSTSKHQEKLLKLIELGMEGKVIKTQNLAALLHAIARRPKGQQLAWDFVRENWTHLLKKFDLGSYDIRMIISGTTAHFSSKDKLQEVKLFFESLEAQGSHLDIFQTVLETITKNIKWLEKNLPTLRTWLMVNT

In the case of `O=C(NO)[C@H](Cc1ccc(O)cc1)n1cc(CNS(=O)(=O)c2ccc(-c3ccccc3)s2)nn1` [4 a], the IC50 against ERAP2 is 0.76 µM.

At ERAP2, `O=C(C[C@@H](Cc1c[nH]c2ccccc12)n1cc(CNS(=O)(=O)c2ccc(-c3ccccc3)s2)nn1)NO` [2 b] registered a concentration for half-maximal inhibition (IC50) of 12 µM.

Molecule `O=C(C[C@@H](Cc1ccc2ccccc2c1)n1cc(CNS(=O)(=O)c2ccc(-c3ccccc3)s2)nn1)NO` [2 c] yielded a concentration for half-maximal inhibition (IC50) on ERAP2 of 2.29 µM.

As for `O=C(NO)[C@H](Cc1ccc(Oc2ccccc2)cc1)n1cc(CNS(=O)(=O)c2ccc(-c3ccccn3)s2)nn1` [4 f], the “effect on SIINFEKL antigen presentation” value in data set [1] is “dose‐dependent effect”. Besides, the pH-dependent lipophilicity (logD) at 2 h in “LogD octanol/PBS pH 7.4” worked out at 4.11. In the data set “Stability in plasma”, this molecule gave a half-life at 10 µM greater than 6 h.

On to `O=C(NO)[C@@H](Cc1c[nH]c2ccccc12)n1cc(CNS(=O)(=O)c2ccc(-c3ccccc3)s2)nn1` [4 b], for which, on ERAP2 (read-out: %inh at 100 μM), the inhibition at 100 µM was determined as 43%. For the same molecule, the “ERAP2 activity in words” value at ERAP2 (replacement of the phenol group by an indole) is “complete loss of activity”.

`COc1ccc(C[C@@H](C(=O)NO)n2cc(CNS(=O)(=O)c3ccc(-c4ccccn4)s3)nn2)cc1` [4 e]: in “Microsomal stability”, the half-life at 1 µM is greater than 0.667 h and the “HLM Cl” value stood at 21 µL/min/g. In addition, the logD at 2 h in the data set “LogD octanol/PBS pH 7.4” was 1.81. The molecule also registered a half-life at 10 µM in the data set “Stability in plasma” greater than 6 h.

For `COc1ccc(C[C@@H](C(=O)NO)n2cc(CNS(=O)(=O)c3ccc(-c4ccccc4)s3)nn2)cc1` [4 d], in “Microsomal stability”, the half-life at 1 µM is greater than 0.667 h and the “HLM Cl” value amounted to 50 µL/min/g. Besides, the “effect on SIINFEKL antigen presentation” value in data set [1] is recorded as “dose‐dependent effect”. Also, in the data set “LogD octanol/PBS pH 7.4”, the logD at 2 h came out at 2.99. In data set [2] (setting [3]), this molecule had an AUC of 12.9 µM·h and a Cmax of 18 µM. For the same molecule, the “tolerability of the dose” value in data set [2] (mice, 50 mg kg^−1, i. p.) is reported as “tolerated”. The half-life at 10 µM in the data set “Stability in plasma” is greater than 6 h.

The IC50 is the midpoint of a concentration-inhibition curve. A low value points to higher potency. A word on the logD: it is the decadic logarithm of the distribution of all forms, ionised or not, between an organic phase and buffer at a given pH. Low readings indicate a more hydrophilic compound, high ones a more lipophilic compound. A word on the half-life: it is how long it takes for the measured level to halve. Higher therefore signals slow loss. The AUC is the area under the concentration-time curve, a measure of exposure. Lower therefore signals less exposure. The term Cmax denotes the highest concentration seen after dosing.
